Assay [1] deals with HL-60. Briefly: In vitro concentration required to induce apoptosis in HL60 cells. It counts as functional, cell-based, Homo sapiens. The procedure, abridged: (§1)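 Apoptosis scored morphologically after acridine orange/ethidium bromide labeling. 2 × 10^5 cells were pelleted at 300g, resuspended in dye mix and examined under a fluorescence microscope with a 100× oil objective. Percentages were confirmed by annexin V/PI and by the PI sub-G0-G1 hypodiploid peak after 48 h culture. Compounds were diluted in medium from DMSO or PBS, DMSO ≤0.1%.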

Assay [2] concerns HL-60. The assay is described as follows: In vitro inhibitory concentration against proliferation of HL60 cells. The format is functional, cell-based, Homo sapiens. The essentials:
(§2)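 Cells were cultured at 37 °C in 5% CO2. 2 × 10^5 cells in 1 mL complete medium were treated with a range of drug concentrations for 48 h. Viable cells were counted on a hemocytometer after trypan blue staining and expressed as percent of control proliferation. Compounds were diluted in medium from DMSO or PBS stocks, final DMSO ≤0.1%, protected from light.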

Assay [3] deals with HL-60. The assay is described as follows: (§3) In vitro inhibitory concentration against proliferation of HL60R cells. It counts as functional, cell-based. To be noted: Homo sapiens. The procedure, abridged:
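HL60R cells, 2 × 10^5 per well in 1 mL complete medium at 37 °C with 5% CO2, treated with a range of drug concentrations for 48 h. Compounds were dissolved in DMSO or PBS, with final DMSO ≤0.1%. Viable cells were counted by trypan blue exclusion on a hemocytometer and expressed as percent of control proliferation to derive the IC50.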

The test system of assay [4] is HL-60. Briefly: (§4) In vitro concentration required to induce apoptosis in HL60R cells. It counts as functional, cell-based. To be noted: Homo sapiens. The procedure, abridged:
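HL60R cells in 5% CO2 at 37 °C, treated with a range of drug concentrations for 48 h. Cells were labelled with acridine orange/ethidium bromide and scored under fluorescence microscopy (100× oil) as live, apoptotic or necrotic. The AC50 is derived from the percentage of apoptotic cells. Annexin V/PI staining and PI sub-G0-G1 flow cytometry served as confirmation. DMSO ≤0.1%.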

Assay [5] has as its system HL-60. The assay is described as follows: (§5) In vitro inhibitory concentration against proliferation of HL60R cells along with 5 (uM) verapamil. The format is functional, cell-based. The following applies: Homo sapiens. The procedure, abridged: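 HL60R cells, 2 × 10^5 per well in 1 mL complete medium at 37 °C with 5% CO2, given verapamil together with a range of drug concentrations for 48 h. Viable cells were counted by trypan blue exclusion on a hemocytometer and expressed as percent of control proliferation to derive the IC50. Final DMSO ≤0.1%.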

Assay [6] relates to HL-60. The description is as §5. The following applies: Homo sapiens. The format is functional, cell-based. The essentials:
as §2
This is another data set of the same source.

Assay [7] relates to HL-60. The description is as §4. The format is functional, cell-based. The following applies: Homo sapiens. The essentials: as §1
This is another data set of the same source.

The subject of assay [8] is HL-60. Described as §3. The format is functional, cell-based. The following applies: Homo sapiens. The procedure, abridged: as §2
This is another data set of the same source.

The test system of assay [9] is HL-60. The assay is described as follows: In vitro concentration required to inhibit cell proliferation in HL60R cells. The following applies: Homo sapiens.

With `COc1ccc(/C=C/c2cc(O)cc(O)c2)cc1O`, in the assay on HL-60 [1] (Homo sapiens, HL-60), the AC50 (usually the concentration giving half of the maximal activity seen) was over 200000 nM. For the same molecule, the midpoint of inhibition with HL-60 [2] (Homo sapiens, HL-60), the IC50, lay at 48000 nM.
On to `COc1cc(/C=C\c2ccc(OC)c(O)c2)cc(OC)c1`, for which the IC50 (as a rule, the concentration needed to halve the response being measured) stood at 25 nM in the assay with HL-60 [3] and 20 nM with HL-60 [5]. Moreover, the concentration at half-maximal activity (AC50) in the assay on HL-60 [1] (Homo sapiens, HL-60) was 40 nM; in the assay on HL-60 [4], 30 nM.
In the assay on HL-60 [1] (Homo sapiens, HL-60), `COc1cc(/C=C/c2ccc(OC)c(N)c2)cc(OC)c1` came in with a concentration at half-maximal activity (AC50) of 8000 nM. For the same molecule, in the assay with HL-60 [2] (Homo sapiens, HL-60), the IC50 was determined as 4000 nM.
For `COc1cc(/C=C/c2ccc(O[Si](C)(C)C(C)(C)C)cc2)cc(OC)c1`, the AC50 in the assay with HL-60 [1] (Homo sapiens, HL-60) is over 200000 nM. Moreover, the concentration for half-maximal inhibition (IC50) with HL-60 [2] (Homo sapiens, HL-60) was 48000 nM.
For `COc1cc(/C=C\c2ccc(O)c(O)c2)cc(OC)c1` the same measures were 100 nM and 50 nM.
For `COc1cc(/C=C\c2ccc(O)c(OC)c2)cc(OC)c1` the same measures were 38000 nM and 20000 nM.
For `COc1cc(/C=C/c2ccc(O)c(OC)c2)cc(OC)c1`, the AC50 with HL-60 [1] (Homo sapiens, HL-60) worked out at 40000 nM. This molecule showed a concentration for half-maximal inhibition (IC50) in the assay on HL-60 [2] (Homo sapiens, HL-60) of 25000 nM.
`COc1cc(/C=C\c2ccc(OC)c(N)c2)cc(OC)c1`: the figures for the concentration for half-maximal inhibition (IC50) in the assay on HL-60 [6] and in the assay with HL-60 [8] were 32 nM and 35 nM, respectively. Besides, the AC50 with HL-60 [1] (Homo sapiens, HL-60) is 40 nM; in the assay with HL-60 [7] it was 50 nM.
In the case of `COc1cc(/C=C\c2ccc(O[Si](C)(C)C(C)(C)C)cc2)cc(OC)c1`, the concentration at half-maximal activity (AC50) with HL-60 [1] (Homo sapiens, HL-60) is over 200000 nM. This molecule came in with an IC50 with HL-60 [2] (Homo sapiens, HL-60) of 50000 nM.
For `COc1ccc(/C=C/c2cc(O)cc(O)c2)cc1N` the same measures were over 200000 nM and 80000 nM.
The matching figures for `COc1ccc(/C=C\c2cc(O)cc(O)c2)cc1N`: 68000 nM and 40000 nM.
`COc1cc(/C=C/c2ccc(O)c(O)c2)cc(OC)c1` had an AC50 in the assay with HL-60 [1] (Homo sapiens, HL-60) of 1000 nM. In the assay with HL-60 [2] (Homo sapiens, HL-60), this molecule showed a half-inhibitory concentration (IC50) of 800 nM.
For `COc1ccc(/C=C\c2cc(O)cc(O)c2)cc1O` the same measures were 70000 nM and 40000 nM.
For `COc1cc(/C=C/c2ccc(OC)c(O)c2)cc(OC)c1` the same measures were 900 nM and 700 nM.
In the case of `COc1cc(/C=C\c2ccc(O)cc2)cc(OC)c1`, the half-maximal activity concentration (AC50) in the assay with HL-60 [1] (Homo sapiens, HL-60) was 5000 nM. In addition, the half-inhibitory concentration (IC50) with HL-60 [2] (Homo sapiens, HL-60) stood at 2000 nM.
For `Oc1ccc(/C=C\c2cc(O)cc(O)c2)cc1` [CIS-RESVERATROL] the same measures were over 200000 nM and 42000 nM.
As to `Nc1ccn([C@@H]2O[C@H](CO)[C@@H](O)[C@@H]2O)c(=O)n1` [CYTARABINE], the AC50 is 150 nM with HL-60 [1] (Homo sapiens, HL-60) and 8000 nM with HL-60 [7]. Besides, the IC50 in the assay with HL-60 [2] (Homo sapiens, HL-60) came to 80 nM; with HL-60 [9], 350 nM.
As for `COc1cccc2c1C(=O)c1c(O)c3c(c(O)c1C2=O)C[C@@](O)(C(C)=O)C[C@@H]3O[C@H]1C[C@H](N)[C@H](O)[C@H](C)O1` [DAUNORUBICIN], the half-maximal inhibitory concentration (IC50) with HL-60 [6] was found to be 40 nM; in the assay with HL-60 [2] (Homo sapiens, HL-60), 5 nM; in the assay with HL-60 [8], 1500 nM. The half-maximal activity concentration (AC50) in the assay on HL-60 [1] (Homo sapiens, HL-60) was 40 nM; in the assay on HL-60 [7], 10000 nM.
Take `COc1cc([C@@H]2c3cc4c(cc3[C@@H](O[C@@H]3O[C@@H]5CO[C@@H](C)O[C@H]5[C@H](O)[C@H]3O)[C@H]3COC(=O)[C@H]23)OCO4)cc(OC)c1O` [ETOPOSIDE]: the IC50 with HL-60 [6] is 500 nM; in the assay on HL-60 [2] (Homo sapiens, HL-60), 123 nM; in the assay with HL-60 [8], 6500 nM. Also, the AC50 in the assay with HL-60 [1] (Homo sapiens, HL-60) is 450 nM; in the assay with HL-60 [7] it was 15000 nM.
Consider `O=c1[nH]cc(F)c(=O)[nH]1` [FLUOROURACIL], for which, in the assay on HL-60 [1] (Homo sapiens, HL-60), the concentration at half-maximal activity (AC50) worked out at 6500 nM. In the assay with HL-60 [2] (Homo sapiens, HL-60), this molecule yielded an IC50 of 1500 nM.
The matching figures for `COc1cc(/C=C/c2ccc(O)cc2)cc(OC)c1` [PTEROSTILBENE]: 70000 nM and 35000 nM.
For `Oc1ccc(/C=C/c2cc(O)cc(O)c2)cc1` [RESVERATROL] the same measures were 50000 nM and 5000 nM.
With CISPLATIN, in the assay with HL-60 [1] (hl-60), half-maximal activity (AC50) was put at 1200 nM. The IC50 in the assay with HL-60 [2] (hl-60) was 600 nM.

The values above are taken from ChEMBL document CHEMBL1144989, “Synthesis and biological evaluation of resveratrol and analogues as apoptosis-inducing agents” (J Med Chem, 2003).
